Screens: PubChem BioAssay, several laboratories
hERG protect – shields human hERG channel from block by proarrhythmic agents; activation (rescue from dofetilide block), less the hit threshold, % at 10 µM; CHO-hERG, FluxOR thallium flux, dofetilide IC70 present; AID 1511; 310,000 tested, 0.51% active;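 active means activation above the mean of controls blocked by dofetilide plus 5 SD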;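 further: thallium influx through hERG after potassium depolarization seen as dye fluorescence rise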
KCC2 mod – modulators of human KCC2 chloride dependent transport; Q9H2X9; KCC2 cells, thallium flux FluoZin-2 fluorescence; B-score of Tl+ flux slope (higher = more flux/activation; lower = inhibition) at 10 µM; 190,000 tested, 2.2% active;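 active means thallium flux slope and its plate-corrected score both differing from the plate sample mean at a set confidence after two filtering rounds, in either direction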;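 further: slope of fluorescence scaled to starting intensity during 10 to 20 s after thallium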
KCNQ1 inh – inhibitors of human KCNQ1 potassium channel; P51787; 310,000 tested, 1.3% active; CHO-K1 KCNQ1, FluxOR thallium flux fluorescence; stronger effect = higher value; B-score at 10 µM;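 active means compounds whose thallium flux B-score, printed positive for inhibition, exceeds three library SD while starting fluorescence stays within three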;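 further: channel opened by potassium depolarization with thallium stimulus after 20 min compound exposure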
KCNQ1 act – potentiates or activates the human KCNQ1 potassium channel. P51787. CHO-K1 KCNQ1, thallium flux FluxOR fluorescence; stronger effect = higher value. B-score at 10 µM. 310,000 tested, 0.35% active. AID 2648;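 active means fluorescence ratio B-score, a plate-corrected score, at least three library SD, with initial intensity B-score within 5 SD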
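Assay system: CHO-K1 cells stably expressing KCNQ1; Medium: assay buffer with matched DMSO; Also added: K+/Tl+ depolarizing stimulus; Dosing: single dose; Timing: dye 90 min, compound 20 min, room temperature; Measured by: kinetic FluxOR thallium fluorescence, 10-s 1-Hz baseline, 110-s post-stimulus read; Read-out: peak-minus-minimum fluorescence over initial fluorescence, negative-control normalized, B-scored.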
KCNK9 inh – inhibitors of human KCNK9 two-pore domain potassium channel; HEK293 KCNK9, FluxOR thallium flux fluorescence; stronger effect = lower value; AID 488922; 310,000 tested, 1.2% active; B-score at 10 µM; Q9NPC2;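 active means ratio B-score over 3 SD below the library mean, with starting fluorescence within 5 SD of its mean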;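 further: negative B-score means less thallium flux so channel inhibition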
KCNK3 block – human KCNK3 channel inhibition, primary screen; B-score at 10 µM; 340,000 tested, 0.84% active; O14649; CHO-KCNK3 thallium flux, FluxOR fluorescence; stronger effect = lower value;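 active means B-score under library mean minus 4 SD, starting fluorescence ratio at most library mean plus 5 SD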;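 further: more negative B-score means stronger inhibition of thallium flux through KCNK3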
* hit, by the source's call; i = inactive; . = no result shown. Most compounds without a hit are left out; they make up all but 4.1% or so of the library.

SMILES	hERG protect	KCC2 mod	KCNQ1 inh	KCNQ1 act	KCNK9 inh	KCNK3 block
CC(C)CCNC(=O)[C@H](Cc1ccccc1)N1Cc2ccccc2C1=O	-9.5	.	i	i	i	i
CC(OC(=O)/C(C#N)=C/c1ccco1)C(=O)N(C)c1ccccc1 (stereo not given)	.	.	.	.	.	i
O=C(NC(=S)Nc1ccc(N2CCOCC2)cc1)c1ccco1	-4.8	11*	i	i	i	i
C[n+]1c2n(c3ccccc31)N=C(c1ccc(-c3ccccc3)cc1)CS2	-25.0	-0.699	12*	i	i	i
O=C(Nc1ccc(Cl)cc1)Nc1nnc(SCc2ccccc2)s1	-10.5	0.69	6*	i	i	i
CN(CCc1cnn(C)c1)Cc1nc(Cc2ccccc2)no1	-10.5	.	i	i	i	i
Cc1cc(S(=O)(=O)NCc2ccncc2)c(C)cc1Br	-15.2	.	6*	i	i	i
Cc1ccc(S(=O)(=O)N(CC(=O)Nc2cccc(N(C)S(C)(=O)=O)c2)c2ccc(Cl)c(Cl)c2)cc1	-3.6	.	10*	i	i	i
CCN(C(=O)c1cc2c(=O)n3cccc(C)c3nc2n1CCCOC)C1CCCCC1	-14.4	.	i	i	i	-11.2*
CC(C)(C)c1ccc(Oc2ccc(N)cn2)cc1	-1.0	-0.506	i	21*	i	i
CC(C)N1CCSC1=S	.	.	.	.	.	i
COc1cccc(CN(C)C(=O)c2ccc(OCC(=O)Nc3cccc(C(F)(F)F)c3)c(OC)c2)c1	-20.2	.	9*	i	i	i
CCN(CC)CCCN1C(=O)C(=O)/C(=C(/O)c2ccc(OC)cc2)C1c1ccco1 (stereo not given)	-6.0	.	i	i	i	i
CN(C1=C(N2CCCCC2)C(=O)c2ccccc2C1=O)c1ccccc1	-10.2	-0.51	i	i	-14.9*	i
CCOC(=O)/C(=C\Nc1ccccc1C(F)(F)F)Sc1ncc(C(F)(F)F)cc1Cl	-17.9	.	7*	i	i	i
O=[N+]([O-])c1ccccc1/C=N\N1CCN(c2ccccc2)CC1	-13.9	-1.61	i	i	i	i
CCCOc1ccc(/C(O)=C2/C(=O)C(=O)N(CCCn3ccnc3)C2c2ccco2)cc1 (stereo not given)	6.8*	.	i	i	i	i
Cc1c(CCOC(=O)C23CC4(C)CC(C)(CC(C)(C4)C2)C3)sc[n+]1CC(=O)c1ccccc1	-7.2	1.92	i	i	i	i
Cc1ccccc1-n1nc(CSc2nc3ccccc3[nH]2)c(-c2ccccc2)c1N	-18.2	-0.437	i	i	i	i
CCC1Sc2ccc(S(=O)(=O)Nc3ccc(OC)cc3)cc2NC1=O (stereo not given)	-6.5	.	i	i	i	i
CCC(C)C(NC(=O)c1ccccc1NC(=O)c1ccc(C)cc1)C(=O)O (stereo not given)	-6.6	-1.15	i	i	i	i
O=C(NCCc1cccc(Cl)c1)c1ccc(OC2CCN(Cc3ccccn3)CC2)cc1	-19.4	.	i	i	i	i
O=C(Nc1ccc(Cl)c(C(F)(F)F)c1)NC1CC2CCCC(C1)N2Cc1ccccc1 (stereo not given)	-30.1	-0.166	13*	i	i	.
CC12CC3CC(C)(C1)CC(C(=O)N1CCN(C(=O)c4ccco4)CC1)(C3)C2	-14.2	.	i	i	i	i
Cc1ccc2[nH]c(=O)c(C(c3nnnn3Cc3ccccc3)N3CCc4ccccc43)cc2c1 (stereo not given)	-12.3	.	i	i	i	i
SMILES	hERG protect	KCC2 mod	KCNQ1 inh	KCNQ1 act	KCNK9 inh	KCNK3 block
CC(=O)Nc1ccc(Nc2nc(-c3cc4ccccc4oc3=O)cs2)cc1	-0.7	.	i	i	i	i
COC(=O)c1ccc(-c2sc3nc(N4CCOCC4)c4c(c3c2N)CCCC4)o1	-12.1	-0.0736	6*	i	-9.17*	.
COC(=O)c1ccccc1NC(=O)CN1CCN(Cc2ccccc2)CC1	-10.9	.	i	i	i	i
CCCCCCCCCc1nc2sc3c(c2c(=O)n1NC(=O)c1ccccc1[N+](=O)[O-])CC(C)(C)OC3	-9.0	1.81	8*	i	i	i
CC(/C=N/n1c(-c2ccccc2)n[nH]c1=S)=C\c1ccco1	-10.8	.	i	i	i	i
COc1ccc(-c2oc(NC(=O)CSc3ncn[nH]3)c(C#N)c2-c2ccc(OC)cc2)cc1	-18.4	0.0203	i	i	i	-13.4*
CCCN1C(=O)SC(CC(=O)Nc2ccccc2)C1=O (stereo not given)	8.6*	.	i	i	i	i
CC(=O)N1CCN(C(=O)CNC(=O)c2ccc(C)s2)CC1	.	.	.	.	.	i
CCOc1cc(/C=C2\SC(=N)N(c3nonc3N)C2=O)ccc1OCC(N)=O	6.4*	1	i	i	i	i
COc1cc(CNCCc2ccccc2)cc(Br)c1OCC(=O)Nc1ccccc1C	-32.5	0.163	9*	i	i	i
COc1ccc(NC(=S)Nc2ccccn2)c(OC)c1	5.2*	0.0148	i	i	i	i
O=C(NCc1cccnc1)C12CC3CC(CC(Cl)(C3)C1)C2	-7.3	.	i	i	i	i
CC(=O)c1ccc(-n2nncc2-c2ccc([N+](=O)[O-])cc2)cc1	5.5*	-1.53	i	i	i	i
CC(=O)c1c(C)nc2ccc(Br)cc2c1-c1ccccc1	-13.6	0.1	i	i	i	i
CC[n+]1c(/C=C/Nc2ccccc2)sc2ccccc21	-14.3	0.901	i	i	i	i
CCNC(=S)N/N=C/c1ccc(F)cc1	-12.1	1	i	i	i	.
COc1ccc(N2C3=C(CC4=C2CC(C)(C)CC4=O)C(=O)CC(C)(C)C3)cc1	-13.8	-0.425	i	i	i	i
CC1CCN(C(=O)C2CCN(S(=O)(=O)c3ccc4c(c3)CC(C)N4C(=O)C3CC3)CC2)CC1 (stereo not given)	-6.6	.	i	i	i	i
O=C(CC(c1ccccc1)c1ccccc1)Nc1ncn[nH]1	-1.5	0.0734	i	24*	i	i
COC(=O)C(NC(=O)c1ccc(F)cc1)(Nc1ncc(S(=O)(=O)c2ccc([N+](=O)[O-])cc2)s1)C(F)(F)F (stereo not given)	-20.9	.	7*	i	i	i
O=S(=O)(Nc1ccccc1N1CCOCC1)c1ccc(Cl)cc1	.	.	.	.	.	i
CCc1cc(C(=O)NC2CCCc3c2cnn3-c2cccc(C)c2C)n(C)n1 (stereo not given)	-15.8	.	11*	i	i	.
COc1ccc2c(c1)CN(C)S(=O)(=O)c1ccccc1-2	.	.	.	.	.	i
CCC/C(=N/NC(=O)c1cccc(Cl)c1)c1ccccc1	-0.3	11.8*	i	i	i	i
